Bioassay records as filed in PubChem BioAssay.
Neddyl block – cullin neddylation inhibition; P61081+Q13564; hit rate 0.58% among 360,000; AID 651699; inhibition, % at 25 µM; TR-FRET cullin neddylation, biochemical; in the data active means inhibition above about 36%
PfGluPho inh – PfG6PD (Plasmodium falciparum) enzyme inhibition; PfGluPho enzyme, NADPH resazurin-diaphorase fluorescence; inhibition, % at 20 µM; hit rate 0.78% among 350,000;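 active means inhibition reaching at least a set limit at 20 µM in the primary screen, cut at about 59% in these data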;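 further: 0% = DMSO wells with substrate and 100% = DMSO wells lacking glucose-6-phosphate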
HKDC1 inh – inhibitors of human hexokinase HKDC1 | Q2TB90 | recombinant HKDC1, G6PDH/diaphorase resazurin coupled fluorescence | inhibition, % at 20 µM | hit rate 0.16% among 340,000;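 active means inhibition above about 35% when tested at 20 µM, limit read from the data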;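 further: plate controls were DMSO wells with enzyme for no effect and DMSO wells lacking enzyme for full effect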
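Assay system – recombinant HKDC1 (HK5) hexokinase enzyme, produced in-house · Input – HKDC1 at 5 µg/mL · Reagent – glucose plus 1 mM ATP as hexokinase substrates · Timing – 90 min reaction incubation at room temperature, dark · Measured by – G6PDH/diaphorase-coupled fluorescence, 1 mM NADP, 100 µM resazurin, 525/613 nm · Benchmarks – DMSO-enzyme wells negative, buffer-substituted wells positive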
PfM18AAP inh-1 – blocks P. falciparum M18 aspartyl aminopeptidase. AID 1822. hit rate 1.2% among 290,000. inhibition, % at 7.35 µM. recombinant PfM18AAP, H-Glu-NHMec fluorogenic cleavage;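 active means inhibition above the campaign mean inhibition over all tested compounds plus 3 SD, cut at about 28% in these data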;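 further: 0% = plate median of test compound wells and 100% = 2 mM ZnCl2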
PfM18AAP inh-2 – confirmation of Plasmodium falciparum M18 aspartyl aminopeptidase inhibitors. shares compounds with PfM18AAP inh-1. recombinant PfM18AAP, H-Glu-NHMec fluorogenic cleavage. inhibition, % at 7.35 µM. hit rate 28% among 2,400. AID 2170;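 active means mean inhibition over replicate wells above the hit cutoff set for the earlier primary screen, cut at about 29% in these data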;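 further: 0% = median of test compound wells and 100% = 2 mM ZnCl2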
CTSL1 counter – Cathepsin L (human) inhibition, confirmation. purified cathepsin L1, Z-Leu-Arg-MCA fluorescence. shares compounds with PfM18AAP inh-1. 2,400 tested, under 10 active. inhibition, % at 5.96 µM;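 active means average inhibition across replicates above the hit cutoff set in the earlier primary screen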;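 further: 0% = median of test compound wells and 100% = Z-Phe-Ala-diazomethylketone 1 µM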
Target sequence (P07711 whole entry, looked up): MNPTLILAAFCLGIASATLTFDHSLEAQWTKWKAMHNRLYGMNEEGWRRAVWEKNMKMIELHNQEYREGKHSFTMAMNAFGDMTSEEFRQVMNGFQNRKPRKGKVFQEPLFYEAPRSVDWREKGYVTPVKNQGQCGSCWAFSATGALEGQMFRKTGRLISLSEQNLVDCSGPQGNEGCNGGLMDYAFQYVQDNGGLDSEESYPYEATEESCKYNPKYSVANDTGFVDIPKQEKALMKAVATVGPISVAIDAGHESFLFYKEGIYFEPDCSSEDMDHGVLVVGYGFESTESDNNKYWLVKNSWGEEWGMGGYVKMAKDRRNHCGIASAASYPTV
Numbers without * were called inactive; . = no result given. In the library only some 2.2% were active in any assay of this set; here they are far more common.

SMILES	Neddyl block	PfGluPho inh	HKDC1 inh	PfM18AAP inh-1	PfM18AAP inh-2	CTSL1 counter
O=C(Nn1cnnc1)c1cc2cc(Br)ccc2oc1=O	-23	-9	9	34*	25	3
O=C(CSc1nnc(N2CCCC2)n1-c1ccccc1Cl)N1CCN(c2ccccn2)CC1	15	2	-4	.	.	.
CC(=O)Nc1sc2c(c1C#N)CCCC2	-3	-10	-1	-4	.	.
CN(C)c1ccc(/C=N\NC(=O)CC#N)cc1	.	11	-15	50*	-34	3
COc1cccc(-n2c(CCn3nc(C)c([N+](=O)[O-])c3C)n[nH]c2=S)c1	4	54	-6	32*	2	0
COc1cc2ccc(=O)oc2c(O)c1OCC=C(C)C	14	-12	8	40*	-38	2
O=C1C=CC(=O)N1c1ccc(OC(F)F)cc1	2	87*	-7	-11	.	.
COc1cc(/C=C/C(=O)O)ccc1O	4	-30	-3	.	.	.
COc1cc(C(C[N+](=O)[O-])c2c(C)cc3ccccn23)ccc1O (stereo unspecified)	2	39	3	40*	-13	0
CC1(C)Cc2c(sc3ncn4c(=S)[nH]nc4c23)CO1	-14	49	-2	43*	30*	-1
COc1ccc(C(=S)N2CCOCC2)cc1OC(=O)c1ccc(C)cc1	-2	-17	-4	2	.	.
CCCCCCCCC(=O)N/N=C(\C)c1ccc(O)cc1O	35	-22	-21	7	.	.
Cc1ccc(C(=O)Oc2ccc(Br)cc2C(=S)N2CCOCC2)cc1	2	7	-4	16	.	.
O=C(CN1CCN(S(=O)(=O)c2ccc(Br)cc2)CC1)c1ccc(O)c(O)c1	4	-7	-4	72*	40*	-1
CC(OC(=O)c1nc(Cl)ccc1Cl)C(=O)c1ccccc1 (stereo unspecified)	3	1	-3	.	.	.
COc1ccccc1N1CCN(C(=O)C(=O)c2cn(CC(=O)N3CCOCC3)c3ccccc23)CC1	1	-12	-4	0	.	.
CN(C)c1ccc(NC(N)=S)cc1	0	17	-4	49*	20	-3
COc1cc(/C=C2/C(=O)N(c3ccc(C(=O)O)cc3)N=C2C)cc(OC)c1O	-1	45	8	50*	29*	-2
CCN1C(=O)CC(C(=O)OC)=C1C	0	12	-12	7	.	.
COc1ccc(S(=O)(=O)NNC(=S)NCCc2ccccc2)c(OC)c1	-3	-8	-2	-49	.	.
CNC(=O)/C(C#N)=C/c1ccc(OCCOc2ccccc2)cc1	-23	13	-3	-9	.	.
CC(C)NCC(O)COCc1ccc(Cl)cc1 (stereo unspecified)	-4	-1	-16	-7	.	.
Oc1c(C=C2N=c3ccccc3=N2)sc(=S)n1-c1ccc(F)cc1	-11	10	-3	38*	-17	2
CCn1c(=O)c2ccccc2n2c(SCC(N)=O)nnc12	12	-2	-4	-1	.	.
NC(=O)c1cc(Cc2ccccc2)sc1NC(=O)c1ccco1	.	47	-6	35*	-21	6
SMILES	Neddyl block	PfGluPho inh	HKDC1 inh	PfM18AAP inh-1	PfM18AAP inh-2	CTSL1 counter
CC1(C)Cc2c(sc(NC(=O)C(=O)NCCCN3CCOCC3)c2C#N)CO1	-12	23	-4	49*	-4	4
CC(=O)NNc1nc2ccccc2s1	9	-3	-9	51*	16	2
COc1cccc(/C=N/NC(=O)CNC(=O)C2COc3ccccc3O2)c1O (stereo unspecified)	28	-28	-14	6	.	.
Cc1cc(C)nc(SCNC(=O)c2ccc(F)cc2)n1	-3	37	-4	50*	-18	5
Cc1ccc(S(=O)(=O)O/N=C2\CCCc3ccccc32)cc1	8	-9	17	-3	.	.
COC(=O)c1ccc(C(=O)OC)c(=O)[nH]1	49*	-5	-8	18	-62	3
CC(C)c1ccc(S(=O)(=O)N2CCN(CC(=O)Nc3ccc(Cl)cc3F)CC2)cc1	10	-7	0	.	.	.
O=[N+]([O-])c1cc(C=Nc2cccc3c(O)cccc23)ccc1Cl	.	.	.	39*	-29	-2
CCCc1cc(=O)[nH]c(=S)[nH]1	-9	-4	-5	44*	-36	-6
Oc1ccc(/C=N/n2cnn(Cc3ccccc3Cl)c2=S)c(O)c1	14	35	11	39*	-12	1
CNC(=O)c1cc2c(ccc3ccccc32)o1	38	-3	0	5	.	.
CN(C)C(=S)c1ccc(N(C)C)cc1	2	40	-7	15	.	.
COc1ccc(NC(=O)CSc2nc(SC)ns2)cc1	3	-2	7	0	.	.
COC(=O)CN(n1cnnc1)S(=O)(=O)c1ccccc1	3	-11	-1	78*	85*	4
C#CCOCCOCCOCCNc1nc(N2CCOCC2)nc(N2CCN(C(=O)[C@H](Cc3cc4ccccc4[nH]3)n3cc([C@@H](N)C(C)CC)nn3)CC2)n1 (stereo partly specified)	-9	19	-3	-2	.	.
CCN(C(=O)C1CCCN(c2ncnc3c2nc2n3CCCCC2)C1)c1cccc(Cl)c1 (stereo unspecified)	9	2	4	4	.	.
FC(F)(F)c1nc2nc(Cl)c(Cl)nc2[nH]1	-1	-1	.	.	.	.
Cc1cc(C)nc(SCCC(=O)N(C)C)n1	11	42	3	39*	-4	-1
Cc1nnc(N/N=C/c2ccccc2C(F)(F)F)n1N	-1	29	-7	39*	-34	2
N#C/C(=C\c1ccccc1)C(=O)Nc1nncs1	1	-13	10	35*	37*	-2
O=C(NCCN1CCN(c2ccccc2F)CC1)c1cccn2c(=O)c3ccccc3nc12	43*	10	17	9	.	.
CCCCOC(=O)c1sc2nc(N3CCOCC3)c3c(c2c1N)CC(C)(C)OC3	0	-9	-7	-4	.	.
Cc1ccc(NC(=O)/C=C/c2ccc(S(=O)(=O)N3CCOCC3)cc2)cc1S(=O)(=O)N(C)C	-27	10	5	.	.	.
COc1ccc(CC(=O)Nc2ccc(F)c(Cl)c2)cc1S(=O)(=O)N1CCOCC1	4	-13	-3	.	.	.
CCOc1ccc(-n2c(C)cc(/C=N/Nc3nc(C)cc(=O)[nH]3)c2C)cc1	14	18	-8	1	.	.
SMILES	Neddyl block	PfGluPho inh	HKDC1 inh	PfM18AAP inh-1	PfM18AAP inh-2	CTSL1 counter
CNC(=O)OCc1ncn(-c2ccccc2)c1COC(=O)NC	-9	.	.	.	.	.
CC(C)CC(=O)[C@@H](O)Cc1ccc(O)cc1	2	.	.	.	.	.
Oc1ccccc1N=Cc1c(O)ccc2oc3c(c12)CCCC3	-11	4	2	39*	9	3
O=C(COC(=O)C1CC1)NCc1ccc(Cl)cc1Cl	2	-13	-5	.	.	.
CCOc1cc(C(=O)NC(=S)Nn2cnnc2)cc(OCC)c1OCC	4	3	-2	75*	75*	-2
CCN1C(=O)/C(=C/C=C2/Sc3ccc4ccccc4c3N2CCO)SC1=S	4	46	12	50*	.	.
